In article PMC2633595 (Analytical biochemistry, 2008):
“Also recorded” adds a separate entry of the source. Like-named read-outs stand apart in the source and are kept apart here.

Experiments:
GST-Rab7 [1] = biological target: T1, GST-Rab7 (Canis lupus familiaris, UniProt P18067); type: binding, canine; conditions: for maximal binding Bmax: GST-Rab7, 1 mM MgCl2
Summary of the method: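 Canine GST-Rab7 from E. coli, glutathione-purified, loaded at 1 µM onto glutathione beads (4°C, overnight, HPS buffer, 1 mM DTT). 10^4 beads incubated 2 h at 4°C with 0–2 µM BODIPY FL GTP, GDP or GTP-γ-NH in 1 mM EDTA or 1 mM MgCl2. Diluted ≥10-fold and read by flow cytometry. Fluorescein calibration beads gave BODIPY/bead. Bmax and Kd from hyperbolic fit.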

GST-Rab7 [2] = biological target: T1, GST-Rab7; type: binding, canine; conditions: competition with 100 nM BODIPY FL GTP, 1 mM EDTA buffer
Summary of the method: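 Canine Rab7 GST fusion expressed in BL21(DE3) E. coli and glutathione-affinity purified. 1 µM protein loaded overnight at 4°C onto glutathione Superdex beads in HPS buffer (HEPES pH 7.5, KCl, NaCl, dodecyl maltoside) with 1 mM DTT, then washed. 10^4 beads incubated 2 h at 4°C with 100 nM BODIPY FL GTP plus unlabeled GDP or GTP-γ-S. Read by flow cytometry; fitted EC50 converted to Ki.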

GST-Rab7 [3] = biological target: T1, GST-Rab7; test: Kinetic assays; type: binding, canine; conditions: for koff: GST-Rab7, 1 mM EDTA buffer
GST-RhoA = GST-RhoA (Homo sapiens, UniProt P61586); type: binding; conditions: for maximal binding Bmax: 1 mM MgCl2; for Bmax / Kd: 1 mM MgCl2 buffer
Summary of the method: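 GST-RhoA purified from E. coli. Loaded at 1 µM overnight at 4°C onto glutathione beads in HPS buffer with 1 mM DTT and 1 mM MgCl2, then washed twice. 10^4 beads incubated 2 h at 4°C with 0–2 µM BODIPY FL GTP or GTP-γ-NH in 1 mM MgCl2. Diluted ≥10-fold and read by flow cytometry. Signal calibrated to BODIPY/bead with fluorescein beads. Bmax and Kd from hyperbolic fit.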

Rab7 = conditions: nucleotide free system ref 11; cited from earlier work
[4] = GST-Rab7, 1 mM EDTA buffer, 2 h at 4°C

T1 sequence (P18067 whole entry): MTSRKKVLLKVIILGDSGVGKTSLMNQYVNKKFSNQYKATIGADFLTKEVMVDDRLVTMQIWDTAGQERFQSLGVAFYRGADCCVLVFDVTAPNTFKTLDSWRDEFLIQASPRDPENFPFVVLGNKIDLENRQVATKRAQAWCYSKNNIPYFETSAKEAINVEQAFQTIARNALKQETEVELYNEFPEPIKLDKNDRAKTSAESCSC
GST-RhoA, sequence (P61586 whole entry): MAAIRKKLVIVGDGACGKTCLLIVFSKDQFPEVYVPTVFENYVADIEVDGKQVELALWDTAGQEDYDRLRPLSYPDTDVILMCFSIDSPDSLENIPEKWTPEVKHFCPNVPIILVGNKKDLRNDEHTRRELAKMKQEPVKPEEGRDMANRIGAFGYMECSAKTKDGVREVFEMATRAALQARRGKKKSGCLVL

Compound | higher affinity of Rab7 for GDP relative to GTP (GST-Rab7 [1]; GST-Rab7) | Ki (GST-Rab7 [2]) | Bmax (GST-Rab7 [1]; GST-Rab7, 1 mM EDTA buffer) | Kd (GST-Rab7 [1]; [4]) | koff (GST-Rab7 [3]) | maximal binding Bmax (GST-RhoA) | Bmax (GST-RhoA) | Kd (GST-RhoA) | maximal binding Bmax (GST-Rab7 [1]) | Bmax (GST-Rab7 [1]; GST-Rab7, 1 mM MgCl2 buffer) | Kd (GST-Rab7 [1]; GST-Rab7, 1 mM MgCl2 buffer) | further results
Nc1nc2c(ncn2[C@@H]2O[C@H](COP(=O)(O)OP(=O)(O)O)[C@@H](O)[C@H]2O)c(=O)[nH]1 [GDP] | 3 fold | 13 ± 5 nM | – | – | – | – | – | – | – | – | – | slower dissociation rate of GDP (GST-Rab7 [3]; GST-Rab7, relative to GTP): 3 fold
Nc1nc2c(ncn2[C@@H]2O[C@H](COP(=O)(O)OP(=O)(O)OP(O)(O)=S)[C@@H](O)[C@H]2O)c(=O)[nH]1 [GTP-γ-S] | – | 40 ± 10 nM | – | – | – | – | – | – | – | – | – | –
BODIPY FL GDP 2′-(or-3′)-O-(N-(2-aminoethyl)urethane) | 3 fold | – | 2000 ± 400 10^3 BODIPY/bead | 54 ± 15 nM | 2.3 ± 1.5 × 10^−3 sec^−1 | – | – | – | – | – | – | –
BODIPY FL GTP 2’-(or-3’)-O-(N-(2-aminoethyl)urethane | – | – | 1600 ± 400 10^3 BODIPY/bead | 150 ± 62 nM | 7.0 ±3.0 × 10^−3 sec^−1 | 700 × 10^3 fluorophores/bead | 700 ± 20 10^3 BODIPY/bead | 80 ± 10 nM | 650 × 10^3 fluorophores/bead | 650 ± 10 10^3 BODIPY/bead | 20 ± 5 nM | decrease in affinity in the absence of Mg^2+ (GST-Rab7 [1]; GST-Rab7): 8 fold; maximal binding (GST-Rab7 [1]; GST-Rab7, 1 mM EDTA): 1600 × 10^3 fluorophores/bead; faster dissociation of GTP compared to GDP (GST-Rab7 [3]; GST-Rab7): 3 fold; t1/2 (observed on-rate half-time) (GST-Rab7 [3]; GST-Rab7, 1 mM EDTA, 50-500 nM BODIPY FL GTP): 11.1 ± 0.6 min; dissociation rate faster in the absence of Mg^2+ relative to Mg^2+ present (GST-Rab7 [3]; GST-Rab7, competed by excess unlabeled nucleotide): 7 times; koff Mg^2+ (GST-Rab7 [3]; GST-Rab7, with Mg^2+): 0.0013 s⁻¹
BODIPY FL GTP-γ-NH amide | – | – | – | – | – | 710 × 10^3 fluorophores/bead | 710 ± 15 10^3 BODIPY/bead | 95 ± 10 nM | 60 × 10^3 fluorophores/bead | 60 ± 5 10^3 BODIPY/bead | 70 ± 20 nM | binding to GST-Rab7 (in words) (GST-Rab7 [1]; GST-Rab7): unique inability; also recorded: marked inability to bind; lower binding affinity relative to BODIPY FL GTP (GST-Rab7 [1]; GST-Rab7, with Mg^2+): 90%
methylanthraniloyl (mant) GTP | – | – | – | – | – | – | – | – | – | – | – | Kd (Rab7): 6 nM
